Measured values: ChEMBL document CHEMBL1142636 (2000)
The source made the active and inactive calls.

What was measured:
Assay type in all cases: functional
MDA-N = test: Growth inhibition of human MDA-N cells
M14 = test: Growth inhibition of human M14 cells
HOP-18 = test: Growth inhibition of human HOP18 cells
OVACR4 = test: Growth inhibition of human OVACR4 cells
BT-549 = test: Growth inhibition of human BT549 cells
RXF 393 = test: Growth inhibition of human […] cells
EKVX = test: Growth inhibition of human EKVX cells
HCT-116 = test: Growth inhibition of human HCT116 cells
OVACR8 = test: Growth inhibition of human OVACR8 cells
NCI/ADR-RES = test: Growth inhibition of human MCF7/ADR-RES cells
U-251 = test: Growth inhibition of human U251 cells
Outline: (§1)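 Tested at the NCI in its human disease-oriented in vitro screen of 60 tumour cell lines, following the Monks et al. methods. Activity is expressed as GI50, given as log molar values.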

COLO 205 = test: Growth inhibition of human COLO205 cells
SNB-75 = test: Growth inhibition of human SNB75 cells; outline: as §1
DMS-273 = test: Growth inhibition of human DMS273 cells
HOP-62 = test: Growth inhibition of human HOP62 cells
CCRF-CEM = test: Growth inhibition of human CCRF-CEM cells
NCI-H23 = test: Growth inhibition of human NCI-H23 cells
PC-3 = test: Growth inhibition of human PC3 cells
NCI-H460 = test: Growth inhibition of human NCI-H460 cells
DMS144 = test: Growth inhibition of human DMS144 cells
MDA-MB-231 = test: Growth inhibition of human MDA-MB-231 cells
SF-539 = test: Growth inhibition of human SF539 cells; outline: as §1
KM12 = test: Growth inhibition of human KM12 cells
RPMI8266 = test: Growth inhibition of human RPMI8266 cells
M19-MEL = test: Growth inhibition of human M19-MEL cells
Hs-578T = test: Growth inhibition of human HS578T cells
SF-268 = test: Growth inhibition of human SF268 cells; outline: as §1
MOLT-4 = test: Growth inhibition of human MOLT4 cells
DLD-1 = test: Growth inhibition of human DLD1 cells
SW-620 = test: Growth inhibition of human SW620 cells; outline: as §1
A549 = test: Growth inhibition of human A549 cells
SR = test: Growth inhibition of human SR cells; outline: as §1
SNB-19 = test: Growth inhibition of human SNB19 cells; outline: as §1
HOP-92 = test: Growth inhibition of human HOP92 cells
KM-20L2 = test: Growth inhibition of human KM20L2 cells
SK-OV-3 = test: Growth inhibition of human SK-OV-3 cells; outline: as §1
DU-145 = test: Growth inhibition of human DU145 cells
UO-31 = test: Growth inhibition of human UO31 cells; outline: as §1
SK-MEL-28 = test: Growth inhibition of human SK-MEL-28 cells; outline: as §1
786-0 = test: Growth inhibition of human 786-0 cells
T47D = test: Growth inhibition of human T47D cells; outline: as §1
XF498 = test: Growth inhibition of human XF498 cells; outline: as §1
SN12C = test: Growth inhibition of human SN12C cells; outline: as §1
Malme-3M = test: Growth inhibition of human MALME-3M cells
SK-MEL-2 = test: Growth inhibition of human SK-MEL-2 cells; outline: as §1
OVACR5 = test: Growth inhibition of human OVACR5 cells
MCF7 = test: Growth inhibition of human MCF7 cells
SK-MEL-5 = test: Growth inhibition of human SK-MEL-5 cells; outline: as §1
SF-295 = test: Growth inhibition of human SF295 cells; outline: as §1
LOX IMVI = test: Growth inhibition of human LOX IMVI cells
LXFL 529 = test: Growth inhibition of human LXFL529 cells
UACC-257 = test: Growth inhibition of human UACC257 cells; outline: as §1
HT-29 = test: Growth inhibition of human HT29 cells
CAKI-1 = test: Growth inhibition of human CAKI1 cells
UACC-62 = test: Growth inhibition of human UACC62 cells; outline: as §1
MDA-MB-435 = test: Growth inhibition of human MDA-MB-435 cells
HCC 2998 = test: Growth inhibition of human HCC2998 cells
TK-10 = test: Growth inhibition of human TK10 cells; outline: as §1
NCI-H522 = test: Growth inhibition of human NCI-H522 cells
A498 = test: Growth inhibition of human A498 cells
NCI-H226 = test: Growth inhibition of human NCI-H226 cells
K562 = test: Growth inhibition of human K562 cells
HCT-15 = test: Growth inhibition of human HCT15 cells
ACHN = test: Growth inhibition of human ACHN cells
OVACR3 = test: Growth inhibition of human […] cells
IGROV-1 = test: Growth inhibition of human IGROV1 cells
HL-60(TB) = test: Growth inhibition of human HL60(TB) cells
NCI-H322M = test: Growth inhibition of human NCI-H322M cells

Measured: Activity

COc1ccc2c([nH]c3c(O)c(-c4c(C)cc5c([nH]c6c(CC=C(C)C)c(OC)ccc65)c4O)c(C)cc32)c1CC=C(C)C
inactive: all assays above
